# hERG protect – hERG (human) protection from proarrhythmic block | AID 1511 | CHO-hERG, FluxOR thallium flux, dofetilide IC70 present | actives 0.51% (n = 310,000) | Q12809 | activation (rescue from dofetilide block), less the hit threshold, % at 10 µM;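 active = activation above the mean of controls blocked by dofetilide plus 5 SD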;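 also: thallium influx through hERG after potassium depolarization seen as dye fluorescence rise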
# Cl transport mod – modulators of human KCC2 chloride dependent transport. KCC2 cells, thallium flux FluoZin-2 fluorescence. Q9H2X9. actives 2.2% (n = 190,000). B-score of Tl+ flux slope (higher = more flux/activation; lower = inhibition) at 10 µM;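 active = thallium flux slope and its plate-corrected score both differing from the plate sample mean at a set confidence after two filtering rounds, in either direction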;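 also: slope of fluorescence scaled to starting intensity during 10 to 20 s after thallium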
# KCNQ1 inh – inhibitors of human KCNQ1 potassium channel; P51787; CHO-K1 KCNQ1, FluxOR thallium flux fluorescence; stronger effect = higher value; B-score at 10 µM; actives 1.3% (n = 310,000);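 active = compounds whose thallium flux B-score, printed positive for inhibition, exceeds three library SD while starting fluorescence stays within three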;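 also: channel opened by potassium depolarization with thallium stimulus after 20 min compound exposure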
# KCNK3 block – human KCNK3 channel inhibition, primary screen. CHO-KCNK3 thallium flux, FluxOR fluorescence; stronger effect = lower value. B-score at 10 µM. actives 0.84% (n = 340,000). AID 602410;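 active = B-score under library mean minus 4 SD, starting fluorescence ratio at most library mean plus 5 SD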;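 also: more negative B-score means stronger inhibition of thallium flux through KCNK3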
# Target sequence (O14649 whole entry, looked up): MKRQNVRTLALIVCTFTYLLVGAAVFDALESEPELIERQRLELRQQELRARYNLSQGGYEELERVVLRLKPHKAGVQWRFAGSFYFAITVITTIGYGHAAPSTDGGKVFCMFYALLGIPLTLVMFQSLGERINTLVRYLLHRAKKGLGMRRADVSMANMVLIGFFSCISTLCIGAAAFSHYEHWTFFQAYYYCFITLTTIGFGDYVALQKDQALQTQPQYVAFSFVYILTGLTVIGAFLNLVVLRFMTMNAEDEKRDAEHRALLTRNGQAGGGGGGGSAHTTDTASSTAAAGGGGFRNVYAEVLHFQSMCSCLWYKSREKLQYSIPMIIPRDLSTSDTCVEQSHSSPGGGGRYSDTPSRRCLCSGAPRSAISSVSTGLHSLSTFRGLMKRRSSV
# KCNQ1 pot – human KCNQ1 channel potentiation or activation; P51787; CHO-K1 KCNQ1, thallium flux FluxOR fluorescence; stronger effect = higher value; B-score at 10 µM; actives 0.35% (n = 310,000); AID 2648;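 active = fluorescence ratio B-score, a plate-corrected score, at least three library SD, with initial intensity B-score within 5 SD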
#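 assay system = CHO-K1 cells stably expressing KCNQ1 | medium = assay buffer, equal DMSO in all wells | timing = 37 °C overnight plating, 90-min dark dye load, 20-min compound pretreatment | measured by = kinetic FluxOR thallium fluorescence, 10-s 1-Hz baseline, 110-s post-stimulus read | measure = fluorescence change relative to baseline, converted to B score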
# KCNK9 block – blocks the human KCNK9 two-pore domain potassium channel. Q9NPC2. HEK293 KCNK9, FluxOR thallium flux fluorescence; stronger effect = lower value. B-score at 10 µM. actives 1.2% (n = 310,000). AID 488922;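 active = ratio B-score over 3 SD below the library mean, with starting fluorescence within 5 SD of its mean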;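 also: negative B-score means less thallium flux so channel inhibition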
# KCNQ1 block val – confirmation of human KCNQ1 potassium channel inhibitors; shares compounds with KCNQ1 inh; KCNQ1 cell line, FluxOR thallium flux fluorescence; inhibition, % at 10 µM; actives 93% (n = 1,600);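 active = primary screen active, with duplicate mean exceeding buffer control mean plus 3 SD of buffer wells, cut at about 28% in these data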;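 also: 0% = buffer control ratio and 100% = XE991 inhibitor control ratio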
# CHO KCNQ1 ctr – counter-screen for KCNQ1 inhibitors: effect in parental CHO cells; fluorescence ratio (Tl flux) at 10 µM; shares compounds with KCNQ1 inh; actives 21% (n = 1,600); parental CHO-K1, FluxOR thallium flux fluorescence ratio; stronger effect = lower value; zero means no signal rise above baseline;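 active = mean of duplicate thallium-flux fluorescence ratios in parental host cells more than 5 SD below the buffer control mean, cut at about 0.38 in these data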;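 also: ratio is peak minus minimum fluorescence divided by baseline fluorescence; actives read low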
# KCNQ1 APC inh – blocks human KCNQ1 current in automated patch clamp; shares compounds with KCNQ1 inh; KCNQ1-CHO cells; calls only at 10 µM; actives 20% (n = 490); AID 624120;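 active = KCNQ1 current drop exceeding 3 SD of negative control wells, seen in both duplicate runs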;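 also: steady state current during a 2 s step from -80 to +40 mV; negative values mean current inhibition and positive values mean potentiation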
# KCNQ2 inh – selectivity of KCNQ1 inhibitors: inhibition of rat KCNQ2 channel. inhibition, % at 10 µM. shares compounds with KCNQ1 inh. KCNQ2 cells, FluxOR thallium flux fluorescence. AID 651746. actives 71% (n = 1,600);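 active = mean percent inhibition of the KCNQ2 thallium signal more than 5 SD above the buffer-only control wells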;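 also: KCNQ2 expressed in CHO cells; 0% = buffer control wells and 100% = XE-991 inhibitor control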
# KCNQ1 KCNE1 spec – KCNQ1 inhibitor that also blocks human KCNQ1/KCNE1 channel; shares compounds with KCNQ1 inh; KCNQ1/KCNE1 cells, FluxOR thallium flux fluorescence; inhibition, % at 10 µM; AID 652147; actives 77% (n = 1,600);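 active = mean percent inhibition of duplicate wells above the buffer-only control mean plus 3 SD of those controls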;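 also: 0% = buffer only wells and 100% = XE-991 inhibitor control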
# KCNK9 block conf – human KCNK9 inhibitor confirmation | inhibition, % at 10 µM | HEK293 KCNK9 cells, FluxOR thallium flux fluorescence | actives 43% (n = 4,900) | shares compounds with KCNK9 block;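 active = thallium signal inhibited by more than 5 SD of the compound-free buffer control wells, on both duplicate plates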;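 also: 0% = assay buffer control wells without compound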
# Kir21 sel – mouse Kir2.1 off-target activity of KCNK9 modulators. inhibition, % at 10 µM. shares compounds with KCNK9 block. Kir2.1 cells, FluxOR thallium flux fluorescence. actives 4% (n = 4,900);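 active = thallium signal drop more than 5 SD beyond the mean of the no-compound control wells, seen in both duplicate plates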;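 also: signal is fluorescence rise after thallium addition divided by baseline fluorescence; plate controls were assay buffer only for no effect and full block by chlorpromazine control for full effect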
# HEK293 Tl ctr – second counter-screen for KCNK9 modulators: effect in non-induced cells; shares compounds with KCNK9 block; non-induced KCNK9-HEK293, FluxOR thallium flux; inhibition, % at 10 µM; actives 40% (n = 4,900); AID 492997;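 active = thallium signal drop beyond 5 SD of the untreated control mean, on both duplicate plates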;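 also: plate controls were buffer only IC0 wells for no effect and SID17386958 at its maximal inhibitory level for full effect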
# KCNK3 confirm – confirmation of human KCNK3 two-pore domain potassium channel inhibitors | shares compounds with KCNK3 block | ratio percent of control, % at 10 µM | CHO-KCNK3 thallium flux, FluxOR fluorescence; 0% buffer, 100% carvedilol maximal block | actives 99% (n = 2,400) | AID 651638;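 active = ratio percent of control, averaged over triplicates, above buffer control mean plus 5 SD, cut at about 64% in these data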;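 also: ratio is the fluorescence rise from min to max over baseline after thallium stimulus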
# KCNK3 noninduced – KCNK3 inhibitor counter-screen hit in non-induced cells; AID 651747; thallium flux ratio (lower = more inhibition) at 10 µM; actives 40% (n = 2,400); shares compounds with KCNK3 block; non-induced KCNK3 parental cells, FluxOR thallium flux; stronger effect = lower value;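 active = thallium flux ratio, averaged over three wells, more than 5 SD below the buffer control mean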;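 also: host cells are CHO cells without KCNK3 induction; ratio is peak minus trough fluorescence over baseline then normalized to buffer controls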
# * = called active by the depositor; i = inactive; . = no result shown; + = active, no number. A selection: hits, their analogues and other compounds. The true share with any hit is near 4.1%.
SMILES,hERG protect,Cl transport mod,KCNQ1 inh,KCNK3 block,KCNQ1 pot,KCNK9 block,KCNQ1 block val,CHO KCNQ1 ctr,KCNQ1 APC inh,KCNQ2 inh,KCNQ1 KCNE1 spec,KCNK3 confirm,KCNK3 noninduced,others
COC(=O)c1ccc(NC(=S)NC2CCc3ccccc32)cc1 (stereo not drawn),-9,0.16,7*,-8.8*,i,i,68*,0.52,.,65%*,58%*,93*,i,
COc1ccccc1NC(=O)c1ccccc1NS(C)(=O)=O,-8,-0.19,i,i,i,i,.,.,.,.,.,.,.,
COc1ccc(/C=C2\Sc3ccc(C(=O)N4CCc5ccccc5C4)cc3N(C)C2=O)cc1,-13,-0.53,i,.,i,i,.,.,.,.,.,.,.,
COCC(C)N1C(=O)Cc2c1nc(N)c1c(N)nc(N3CCN(c4ccccc4F)CC3)c(C#N)c21 (stereo not drawn),-22,-1.3,6*,i,i,-11*,152*,0.49,i,i,+,115*,0.15*,KCNK9 block conf=62%*;Kir21 sel=i;HEK293 Tl ctr=i
CC(=O)c1c(C)[nH]c(C(=O)Nc2ccc(C)c(S(=O)(=O)Nc3ccc(C)cc3C)c2)c1C,-15,-0.76,12*,-13*,i,-7.8*,142*,0.44,i,142%*,+,137*,i,
O=C([C@@H]1CC=C[C@@H]2CCN(C3CC3)C(=O)[C@@H]21)N1CCN(c2ccccc2)CC1,2,.,i,i,i,i,.,.,.,.,.,.,.,
CCc1cc(=S)n2c([nH]c3ccccc32)c1C#N,-11,-5.1,11*,-9.3*,i,i,102*,0.44,i,112%*,82%*,137*,0.057*,
Cc1nc(N2CCN(Cc3ccc4c(c3)OCO4)CC2)c2cc(-c3ccccc3)sc2n1,-19,-0.34,7*,-10*,i,i,118*,0.41,i,111%*,130%*,95*,i,
O=C(CCSc1ccc(Cl)cc1)N1CCCCCC1,-7,2.5,i,i,i,i,.,.,.,.,.,.,.,KCNK9 block conf=i;Kir21 sel=i;HEK293 Tl ctr=i
CC(C)=CCC[C@](C)(O[C@@H]1O[C@H](CO[C@@H]2O[C@H](CO)[C@@H](O)[C@H](O)[C@H]2O)[C@@H](O)[C@H](O)[C@H]1O)C1CC[C@]2(C)C1C(=O)CC1[C@@]3(C)CC[C@H](O[C@H]4O[C@@H](CO)[C@H](O)[C@@H](O)[C@@H]4O)C(C)(C)C3CC[C@]12C (stereo partly drawn),.,.,.,i,.,.,.,.,.,.,.,.,.,
COC(=O)c1sc(-c2ccc(C(C)(C)C)cc2)cc1NC(=O)CSCC(=O)O,-8,-0.73,i,i,i,i,.,.,.,.,.,.,.,KCNK9 block conf=i;Kir21 sel=i;HEK293 Tl ctr=i
COc1ccc(S(=O)(=O)NCc2ccc(C(=O)N3CCN(Cc4ccccc4)CC3)cc2)cc1,-7,.,i,i,i,i,.,.,.,.,.,.,.,

# Compound activity: PubChem BioAssay, several laboratories
